A selection: hits, their analogues and other compounds. The true share with any hit is near 4%.
Statin myotox sup – suppressors of simvastatin-induced myotoxicity in C2C12 myotubes. ATP luminescence, 48 h; scaled: DMSO 0, geranylgeraniol control 100. rescue of ATP level, % at 7.49 µM. 330,000 tested, 0.78% active;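 active means mean ATP rescue above about 67%, or every replicate alone reaching that limit, limit read from the data, passing the limit was not always enough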;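 further: myotubes were challenged with 10 µM simvastatin during compound exposure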
E-sel inducer – E-selectin induction on HUVECs; P16581; HUVEC E-selectin immunofluorescence imaging; normalized: neutral wells 0, TNF-alpha wells 100; activation, % at 7.58 µM; AID 686992; 260,000 tested, 0.37% active;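 active means mean E-selectin-positive cell signal at least 10% of the positive control, reached in at least 60% of replicates, without over 20% cell loss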
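material = human umbilical vein endothelial cells (HUVEC), E-selectin induction | quantity = 3,000 cells/well | medium = EGM-2 growth medium on 0.1% gelatin-coated wells | technique = immunofluorescence imaging | read-out basis = % PE-positive cells | control set = TNF-alpha positive control, DMSO neutral control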
FN deposit inh – fibronectin deposition inhibition | 350,000 tested, 0.086% active | AID 743247 | inhibition, % at 12.6 µM | AH1F fibroblasts, Alexa488-fibronectin deposition fluorescence, overnight;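 active means mean inhibition across replicates of 30% or more, regardless of how many single replicates reach that level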;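 further: positive control wells lacked labelled fibronectin entirely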
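Assay system: AH1F fibroblasts assembling fluorescent fibronectin matrix; Amount: 10000 AH1F cells per well; Buffer or medium: DMEM, 2% serum; Probe or stimulus: Alexa488-fibronectin, 24 nM final in well; Doses: single compound dose, delivered by pin transfer; Incubation: 1 h adhesion, overnight exposure; Measured by: fluorescence 485/525 nm; Read-out: fibronectin deposition inhibition.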
SIRT5 block – blocks human SIRT5 desuccinylation of peptide; inhibition, % at 15 µM; Q9NXA8; 330,000 tested, 1.1% active; Purified SirT5, succinyl-peptide AMC, trypsin-coupled fluorescence; AID 652115; in the data active means inhibition above about 15%
rRNA inh HTS – inhibitors of bacterial rRNA selective over humanized ribosomes. E. coli WT GFP vs humanized-ribosome RFP mutants, fluorescence, 24 h; hits give low values; DMSO median 0, no signal -100. GFP signal change (wild-type ribosome), % (no concentration beside the values). 350,000 tested, 1.6% active. AID 720706;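 active means significant combined selectivity score with lowered wild-type GFP, culture density cut under 30%, mutant RFP and density less affected; inactive means any of these conditions unmet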
FGF22 binding – shifts melting point of recombinant human FGF22 | 340,000 tested, 1.5% active | recombinant FGF22 thermal shift, SYPRO orange fluorescence; percent of sucrose octasulfate shift, DMSO zero | AID 651658 | Q9HCT0 | activity (Tm shift, normalised), % at 9.99 µM;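 active means mean Tm shift, scaled 0 neutral to 100 positive control, at about 1.3% or above, every replicate too, limit read from the data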
Target sequence (Q9HCT0 whole entry, looked up): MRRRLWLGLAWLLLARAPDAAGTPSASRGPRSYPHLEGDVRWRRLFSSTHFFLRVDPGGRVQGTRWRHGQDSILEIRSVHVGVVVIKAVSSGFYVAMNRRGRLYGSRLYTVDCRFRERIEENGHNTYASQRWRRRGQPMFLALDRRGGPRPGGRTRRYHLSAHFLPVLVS
* hit, by the source's call; / = not tested or not shown; ! = a repeat was not active.

SMILES	Statin myotox sup	E-sel inducer	FN deposit inh	SIRT5 block	rRNA inh HTS	FGF22 binding
CCNC(=O)C[C@H]1CC[C@@H]2[C@H](COc3ccc(NC(=O)Nc4cccc(C)c4)cc3C(=O)N2C)O1	2	1	-11	1	3	0
O=C1CN(S(=O)(=O)c2ccccc2)C[C@@H]2[C@H](c3ccc(C#Cc4ccccc4)cc3)[C@H](CO)N12	/	-1	/	25*	2	/
CCCCN(CCCC)c1ncnc2nc[nH]c12	/	/	-2	-1	-24	0
COc1ccc2c3c([nH]c2c1)[C@@H](CO)N(Cc1ccccc1)CC31CN(S(C)(=O)=O)C1	/	-1	/	/	-1	0
Cc1noc(C)c1S(=O)(=O)Nc1ccc2c(c1)C(=O)N([C@@H](C)CO)C[C@@H](C)[C@H](CN(C)C(=O)c1ccncc1)OCCCC[C@@H](C)O2	/	0	/	10	3	-1
O=C(C1CC1)N1C[C@@H]2[C@H](c3ccccc31)[C@H](CO)N2C(=O)c1ccccn1	-3	0	/	0	0	0
O=C1C=C(c2cccc(Cl)c2)C[C@@H](c2ccc3c(c2)OCO3)C1	134*	0	6	-3	-9	0
CC(C)NC(=O)NCC[C@H]1CC[C@H](NC(=O)CCN2CCCCC2)[C@H](CO)O1	-14	1	3	-2	1	0
C[C@@H]1CN([C@@H](C)CO)S(=O)(=O)c2ccc(C#Cc3ccccc3F)cc2O[C@H]1CN(C)C(=O)Cc1cccnc1	-25	0	16	5	-36	-1
COc1ccc(S(=O)(=O)Nc2ccc3c(c2)CC(=O)N([C@@H](C)CO)C[C@@H](C)[C@H](CN(C)Cc2ccc(-c4ccccc4)cc2)O3)cc1	140*	0	/	-5	-3	0
Cc1cccc(-c2n[nH]c(=S)n2/N=C/c2ccc(C)s2)c1	/	0	-2	/	/	/
Cc1ccc(S(=O)(=O)N[C@@H]2C=C[C@@H](CC(=O)NCCN3CCCCC3)O[C@@H]2CO)cc1	7	-1	/	-2	2	0
COc1ccc(-c2cc(C(=O)Nc3ccc(S(=O)(=O)Nc4onc(C)c4C)cc3)c3ccccc3n2)cc1	-38	/	-11	4	-18*	0
O=C(CSCc1cnn(-c2ccccc2)c1-n1cccc1)NCc1cccs1	121*	/	/	/	/	/
COc1ccc(S(=O)(=O)Nc2cccc3c2O[C@H](CN(C)C(=O)Nc2cccc4ccccc24)[C@@H](C)CN([C@@H](C)CO)C3=O)cc1	/	-7	6	/	1	/
CCCCC(=O)Nc1ccc(NC(=O)c2ccc([N+](=O)[O-])cc2)cc1OC	/	/	2	-5	14	0
CCN1C(=O)NC2=C(C(=O)c3ccccc32)C1c1ccccc1F (centres undefined)	120*	/	1	/	/	/
CC(C)NC(=O)Nc1ccc2c(c1)C(=O)N([C@H](C)CO)C[C@@H](C)[C@H](CN(C)Cc1ccc(C(=O)O)cc1)OCCCC[C@H](C)O2	/	0	1	0	5	0
COc1ccc2c(c1)CC(N1CCN(C)CC1)c1cc(OC)ccc1S2 (centres undefined)	/	/	8	/	-28	0
C[C@H](CO)N1C[C@H](C)[C@@H](CN(C)S(=O)(=O)c2cn(C)cn2)Oc2ccc(NC(=O)Cn3cnnn3)cc2C1=O	21	0	0	8	4	44*!
COc1cc(/C=C2\SC(N3CCCCC3)=NC2=O)cc(OC)c1OC	-1	/	2	-3	-28*	0
O=C(CCCCCCCC(=O)c1ccccc1)c1ccccc1	/	/	6	-4	4	44*
CC(=O)c1sc(N/N=C/c2cccc([N+](=O)[O-])c2)nc1C	4	0	-2	-1	8	0
COc1cccc(C2C(=O)c3ccccc3C2=O)c1	/	66*	0	/	19	0
Cc1noc(C)c1S(=O)(=O)Nc1ccc2c(c1)C(=O)N([C@@H](C)CO)C[C@@H](C)[C@H](CN(C)Cc1ccncc1)O2	/	-6	/	-1	2	0
CN1CCN(C(=O)C[C@@H]2CC[C@@H]3[C@H](COC[C@H](O)CN3C(=O)Nc3ccc(Cl)cc3)O2)CC1	-18	0	5	-2	-18*	0
Cc1ccc(S(=O)(=O)N(C)C[C@H]2OCCCC[C@H](C)Oc3ccc(NS(=O)(=O)c4ccc(Cl)cc4)cc3C(=O)N([C@@H](C)CO)C[C@@H]2C)cc1	30	0	-8	24*	-1	0
